Results taken from ChEMBL document CHEMBL4024769, “Synthesis and Investigation of Photophysical and Biological Properties of Novel S-Containing Bacteriopurpurinimides” (J Med Chem, 2017).
Active and inactive are the calls of the source. The rule behind the calls is not given here.

Tests used:
[1] = (§1) Phototoxicity against rat Sarcoma M1 cells implanted in rat assessed as volume of tumor necrotic zones at 2.5 mg/kg, ip administered as single dose on day 11 after inoculation followed by 300 J/cm2 irradiation after 2.5 to 3 hrs measured on day 1 post photodynamic therapy (reference value: 32 +/- 6 %); type: functional
Summary of the method: (§2)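 Rat M1 sarcoma was implanted subcutaneously in the left thigh, with randomisation on day 10. A single 2.5 mg/kg ip dose was given on day 11, then 810 nm laser (0.51 W/cm2, 300 J/cm2, 10 min) after 2.5−3 h. Tumours were sectioned on days 1, 3 and 12 after PDT (controls days 12, 14, 23), five animals per point. Parenchyma and necrotic zone volumes were estimated on hematoxylin and eosin staining.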

[2] = Phototoxicity against rat Sarcoma M1 cells implanted in rat assessed as apoptotic index at 2.5 mg/kg, ip administered as single dose on day 11 after inoculation followed by 300 J/cm2 irradiation after 2.5 to 3 hrs measured on day 1 post photodynamic therapy (reference value: 0.29 +/- 0.02 %); type: functional
Summary of the method: (§3)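 Rats with M1 sarcoma implanted subcutaneously in the left thigh were randomized on day 10, 25 per group. Single ip dose of 2.5 mg/kg on day 11; laser irradiation 2.5–3 h later at 810 nm, 0.51 W/cm2, 300 J/cm2, 10 min over a 1.5 cm field. Five rats sampled per time point for H&E histology, PCNA immunohistochemistry (1:200) and tumor volume. Untreated controls; Student's test, p < 0.05.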

[3] = Phototoxicity against rat Sarcoma M1 cells implanted in rat assessed as tumor volume at 2.5 mg/kg, ip administered as single dose on day 11 after inoculation followed by 300 J/cm2 irradiation after 2.5 to 3 hrs measured on day 1 post photodynamic therapy (reference value: 1.22 +/- 0.18 mm3); type: functional; summary of the method: as §3
[4] = Phototoxicity against mouse S37 cells assessed as cell growth inhibition preincubated for 4 hrs with subsequent 10 J/cm2 irradiation followed by incubation in absence of compound for 24 hrs by MTT assay; type: functional; conditions: S37, light or radiation study
Summary of the method: (§4)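 S37 cells treated with 0.05–28 μM compound added 24 h after plating. After 0.25–6 h incubation, cells were irradiated with a halogen lamp through a KS-19 filter (720 nm) at 21.0 ± 1.0 mW/cm2, 10 J/cm2, with or without removing the compound. MTT read 24 h later; 50% growth inhibition taken as the value, mean of three tests.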

[5] = Phototoxicity against rat Sarcoma M1 cells implanted in rat assessed as mitotic index at 2.5 mg/kg, ip administered as single dose on day 11 after inoculation followed by 300 J/cm2 irradiation after 2.5 to 3 hrs measured on day 12 post photodynamic therapy (reference value: 1.9 +/- 0.2%); type: functional; summary of the method: as §3
Sarcoma M1 = assay: Phototoxicity against rat Sarcoma M1 cells implanted in rat assessed as tumor vasculature disruption at 2.5 mg/kg, ip administered as single dose on day 11 post inoculation followed by 300 J/cm2 irradiation after 2.5 to 3 hrs measured on day 2 post photodynamic therapy by CD31 dependent immunoimgaing; type: functional, organism-based
[6] = Phototoxicity against mouse S37 cells implanted in F1 mouse assessed as tumor growth inhibition at 5 mg/kg, iv preincubated for 30 mins with subsequent 150 J/cm2 irradiation measured on day 20 post irradiation relative to control; type: functional; conditions: S37, light or radiation study, read-out: TGI
Summary of the method: (§5)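 S37 sarcoma mice treated on day 7 of tumor growth with compound iv; tumors 140–160 mm3 beforehand, droperidol 0.25 mg ip as anesthetic. LED irradiation at 800 ± 21 nm, 100 mW/cm2, 150 J/cm2, given 15 or 30 min after dosing. Controls got iv 0.9% NaCl. Volume = d1×d2×d3×0.52; TGI = […]×100%.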

[7] = (§6) Phototoxicity against rat Sarcoma M1 cells implanted in rat assessed as volume of tumor parenchyma at 2.5 mg/kg, ip administered as single dose on day 11 after inoculation followed by 300 J/cm2 irradiation after 2.5 to 3 hrs measured on day 12 post photodynamic therapy by hematoxylin and eosin staining based assay (reference value: 56 +/- 3%); type: functional; summary of the method: as §2
[8] = Phototoxicity against rat Sarcoma M1 cells implanted in rat assessed as tumor volume at 2.5 mg/kg, ip administered as single dose on day 11 after inoculation followed by 300 J/cm2 irradiation after 2.5 to 3 hrs measured on day 12 post photodynamic therapy (reference value: 12 +/- 3 mm3); type: functional; summary of the method: as §3
[9] = as §1, with “of PCNA-positive cells in” for “of”, “parenchyma” for “necrotic zones”, “71” for “32”, “3” for “6”; type: functional; summary of the method: as §3
[10] = Phototoxicity against rat Sarcoma M1 cells implanted in rat assessed as volume of PCNA-positive cells in tumor parenchyma at 2.5 mg/kg, ip administered as single dose on day 11 after inoculation followed by 300 J/cm2 irradiation after 2.5 to 3 hrs measured on day 3 post photodynamic therapy (reference value: 81 +/- 3%); type: functional
Summary of the method: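 Female rats bearing subcutaneous M1 sarcoma in the left thigh were randomised on day 10. They received 2.5 mg/kg ip on day 11. Laser irradiation (810 nm, 0.51 W/cm2, 300 J/cm2, 1.5 cm field, 10 min) followed 2.5−3 h later. PCNA-positive parenchyma was scored by immunohistochemistry (mouse anti-PCNA PC10, 1:200, biotin−extravidin−peroxidase) on post-PDT days 1, 3 and 12, with five animals per time point.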

[11] = as §6, with “3” for “12”, “70” for “56”, “4%)” for “3%)”; type: functional; summary of the method: as §2
[12] = Phototoxicity against mouse S37 cells implanted in F1 mouse assessed as tumor growth inhibition at 5 mg/kg, iv preincubated for 30 mins with subsequent 150 J/cm2 irradiation measured on day 18 post irradiation relative to control; type: functional; conditions: S37, light or radiation study, read-out: TGI; summary of the method: as §5
[13] = Phototoxicity against mouse S37 cells implanted in F1 mouse assessed as tumor growth inhibition at 5 mg/kg, iv preincubated for 30 mins with subsequent 150 J/cm2 irradiation measured on day 8 post irradiation relative to control; type: functional; conditions: S37, light or radiation study, read-out: TGI; summary of the method: as §5
[14] = Phototoxicity against mouse S37 cells assessed as cell growth inhibition preincubated for 6 hrs with subsequent 10 J/cm2 irradiation followed by incubation in absence of compound for 24 hrs by MTT assay; type: functional; conditions: S37, light or radiation study; summary of the method: as §4
[15] = Phototoxicity against mouse S37 cells implanted in F1 mouse assessed as tumor growth inhibition at 2.5 mg/kg, iv preincubated for 15 mins with subsequent 150 J/cm2 irradiation measured on day 18 post irradiation relative to control; type: functional; conditions: S37, light or radiation study, read-out: TGI; summary of the method: as §5
[16] = Phototoxicity against mouse S37 cells implanted in F1 mouse assessed as tumor growth inhibition at 5 mg/kg, iv preincubated for 15 mins with subsequent 150 J/cm2 irradiation measured on day 18 post irradiation relative to control; type: functional; conditions: S37, light or radiation study, read-out: TGI; summary of the method: as §5
[17] = Phototoxicity against mouse S37 cells implanted in F1 mouse assessed as tumor growth inhibition at 2.5 mg/kg, iv preincubated for 15 mins with subsequent 150 J/cm2 irradiation measured on day 11 post irradiation relative to control; type: functional; conditions: S37, light or radiation study, read-out: TGI; summary of the method: as §5
[18] = Phototoxicity against mouse S37 cells implanted in F1 mouse assessed as tumor growth inhibition at 2.5 mg/kg, iv preincubated for 15 mins with subsequent 150 J/cm2 irradiation measured on day 20 post irradiation relative to control; type: functional; conditions: S37, light or radiation study, read-out: TGI; summary of the method: as §5
[19] = Phototoxicity against mouse S37 cells implanted in F1 mouse assessed as tumor growth inhibition at 2.5 mg/kg, iv preincubated for 15 mins with subsequent 150 J/cm2 irradiation measured on day 15 post irradiation relative to control; type: functional; conditions: S37, light or radiation study, read-out: TGI; summary of the method: as §5

CCCO/N=C(\C)c1c(C)c2cc3nc(c4c5[nH]c(cc6nc(cc1[nH]2)[C@@H](C)[C@@H]6CC)c(C)c5C(=O)N(OCCC)C4=O)[C@H](CCC(=O)NCCSSCCNC(=O)CC[C@@H]1c2nc(cc4[nH]c(cc5nc(cc6[nH]c7c2C(=O)N(OCCC)C(=O)c7c6C)[C@H](CC)[C@H]5C)c(/C(C)=N/OCCC)c4C)[C@H]1C)[C@H]3C gave an Activity [1] of 60%, an Activity [2] of 0.39% and an Activity [3] of 1.13 mm3. The CC50 [4] was 50 nM, the Activity [5] was 1.78% and the Activity (Sarcoma M1) was “Active”. For the same compound, the inhibition in vivo at 5 mg/kg [6] was 100%, the Activity [7] was 30% and the Activity [8] was 0.44 mm3. The Activity [9] was 26%, the Activity [10] was 38% and the Activity [11] was 23%. The inhibition in vivo at 5 mg/kg [12] was 100% and the inhibition in vivo at 5 mg/kg [13] was 100%.
In the case of CCCO/N=C(\C)c1c(C)c2cc3nc(c4c5[nH]c(cc6nc(cc1[nH]2)[C@H](C)[C@H]6CC)c(C)c5C(=O)N(OCCC)C4=O)[C@@H](CCC(=O)OC)[C@@H]3C, the CC50 [14] is reported as 110 nM, the inhibition in vivo at 2.5 mg/kg [15] is reported as 100% and the inhibition in vivo at 5 mg/kg [16] is reported as 100%. The inhibition in vivo at 2.5 mg/kg [17] was 100%, the inhibition in vivo at 2.5 mg/kg [18] was 100% and the inhibition in vivo at 2.5 mg/kg [19] was 100%.
